Measured values as given in ChEMBL document CHEMBL1155396, “The synthesis and angiotensin converting enzyme (ACE) inhibitory activity of chalcones and their pyrazole derivatives” (Bioorg Med Chem Lett, 2010).

Legend:
[1] = target: T1, Angiotensin-converting enzyme (Oryctolagus cuniculus, UniProt P12822); assay: (§1) Inhibition of ACE in rabbit lung assessed as decrease in dansylglycine concentration after 5 mins by HPLC analysis
T1 sequence (P12822 whole entry): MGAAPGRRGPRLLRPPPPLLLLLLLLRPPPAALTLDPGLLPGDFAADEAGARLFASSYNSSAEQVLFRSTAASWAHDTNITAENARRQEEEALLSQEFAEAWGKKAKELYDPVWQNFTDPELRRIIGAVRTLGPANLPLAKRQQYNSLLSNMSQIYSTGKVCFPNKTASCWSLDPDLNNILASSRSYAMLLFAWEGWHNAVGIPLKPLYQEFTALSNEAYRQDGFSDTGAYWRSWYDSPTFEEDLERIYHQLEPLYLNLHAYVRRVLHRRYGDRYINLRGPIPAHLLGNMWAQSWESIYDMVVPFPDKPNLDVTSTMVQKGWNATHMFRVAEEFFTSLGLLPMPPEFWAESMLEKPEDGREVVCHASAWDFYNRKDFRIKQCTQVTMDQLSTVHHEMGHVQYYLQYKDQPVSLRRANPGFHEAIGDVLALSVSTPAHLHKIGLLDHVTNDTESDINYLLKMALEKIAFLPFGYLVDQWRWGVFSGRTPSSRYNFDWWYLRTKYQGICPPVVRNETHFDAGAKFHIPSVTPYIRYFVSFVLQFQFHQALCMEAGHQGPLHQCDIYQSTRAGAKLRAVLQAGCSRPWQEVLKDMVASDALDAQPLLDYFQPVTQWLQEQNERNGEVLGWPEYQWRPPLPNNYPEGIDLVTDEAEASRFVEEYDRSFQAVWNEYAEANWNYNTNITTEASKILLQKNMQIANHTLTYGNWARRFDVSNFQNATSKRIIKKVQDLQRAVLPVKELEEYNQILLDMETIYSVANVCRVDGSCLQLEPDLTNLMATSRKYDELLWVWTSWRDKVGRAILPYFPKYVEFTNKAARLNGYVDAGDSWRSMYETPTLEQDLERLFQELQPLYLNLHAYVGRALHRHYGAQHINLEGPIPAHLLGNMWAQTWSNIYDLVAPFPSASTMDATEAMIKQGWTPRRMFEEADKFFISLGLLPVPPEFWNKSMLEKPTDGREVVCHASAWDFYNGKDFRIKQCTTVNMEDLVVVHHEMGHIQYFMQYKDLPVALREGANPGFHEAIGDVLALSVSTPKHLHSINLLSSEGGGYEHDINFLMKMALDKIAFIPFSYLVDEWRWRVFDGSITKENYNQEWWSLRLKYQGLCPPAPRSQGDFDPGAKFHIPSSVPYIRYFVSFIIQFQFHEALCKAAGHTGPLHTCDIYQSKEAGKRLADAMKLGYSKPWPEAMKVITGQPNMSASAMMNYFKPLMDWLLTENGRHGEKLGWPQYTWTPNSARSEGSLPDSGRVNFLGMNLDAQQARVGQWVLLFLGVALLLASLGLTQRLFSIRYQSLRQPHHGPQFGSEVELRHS
In short: (§2)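 Rabbit lung ACE, pre-incubated 5 min at 37 °C with compound dissolved in HEPES assay buffer. Reaction started with substrate dansyltriglycine (7.86 mM) plus internal standard dansyl-L-glutamine (0.353 mM), both in the added combined solution. Incubation time was set from a calibration curve. Dansylglycine was quantified by reversed-phase HPLC with UV detection, using isocratic 10 mM NaH₂PO₄ (pH 7)/acetonitrile 88:12. Percent inhibition was taken versus control, with IC50 by nonlinear regression; means of three experiments.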

[2] = target: T2, Angiotensin-converting enzyme (Oryctolagus cuniculus) (UniProt P12822); assay: as §1; in short: as §2
T2 sequence (whole entry): T1 sequence (P12822 whole entry)

With COc1ccc(/C=C/C(=O)c2cc(OC)c(OC)c(OC)c2)cc1[N+](=O)[O-] the IC50 [1] was 516 µM.
COc1ccc(C2CC(c3cc(OC)c(OC)c(OC)c3)=NN2C)cc1N (centres undefined) showed an IC50 [1] of 749 µM.
For COc1ccc(C2CC(c3cc(OC)c(OC)c(OC)c3)=NN2C)cc1[N+](=O)[O-] (centres undefined), the inhibition [2] was “Dose-dependent effect”.
With COc1cccc(/C=C/C(=O)c2cc(OC)c(OC)c(OC)c2)c1 the IC50 [1] was 622 µM.
With COc1cc(/C=C/C(=O)c2cc(OC)c(OC)c(OC)c2)ccc1O the inhibition [2] was “Dose-dependent effect” and the IC50 [1] was 246 µM.
Molecule COc1cc(C2=NN(C)C(c3ccccc3)C2)cc(OC)c1OC (centres undefined) has an IC50 [1] of 805 µM.
O=c1cc(-c2ccc(O)cc2)oc2cc(O)cc(O)c12 [APIGENIN] gave an IC50 [1] of 280 µM.
COc1cc([C-]2CC(c3ccc([N+](=O)[O-])c(O)c3)[N+](C)=N2)cc(OC)c1OC (centres undefined) gave an IC50 [1] of 599 µM.
O=c1c(O[C@@H]2O[C@H](CO)[C@H](O)[C@H](O)[C@H]2O)c(-c2ccc(O)cc2)oc2cc(O)cc(O)c12 [TRIFOLIN] was tested, and the IC50 [1] was 260 µM.
In the case of COc1cc(C(=O)/C=C/c2ccc([N+](=O)[O-])c(O)c2)cc(OC)c1OC, the IC50 [1] is reported as 552 µM.
With COc1ccc(C2CC(c3cc(OC)c(OC)c(OC)c3)=NN2C)cc1 (centres undefined) the inhibition [2] was “Dose-dependent effect” and the IC50 [1] was 435 µM.
Work on O=C(O)[C@H]1O[C@@H](Oc2c(-c3ccc(O)c(O)c3)oc3cc(O)cc(O)c3c2=O)[C@H](O)[C@@H](O)[C@@H]1O [QUERCETIN GLUCURONIDE] yielded an IC50 [1] of 200 µM.
O=c1cc(-c2ccc(O)c(O)c2)oc2cc(O)cc(O)c12 [LUTEOLIN] showed an IC50 [1] of 290 µM.
With COc1ccc(/C=C/C(=O)c2cc(OC)c(OC)c(OC)c2)cc1O the inhibition [2] was “Dose-dependent effect” and the IC50 [1] was 225 µM.
COc1ccc(/C=C/C(=O)c2cc(OC)c(OC)c(OC)c2)cc1 was tested, and the IC50 [1] was 574 µM.
COc1ccc(C2CC(c3cc(OC)c(OC)c(OC)c3)=NN2C)cc1F (centres undefined) gave an IC50 [1] of 770 µM.
COc1cccc(C2CC(c3cc(OC)c(OC)c(OC)c3)=NN2C)c1 (centres undefined) showed an IC50 [1] of 889 µM.
COc1ccc(C2C[C-](c3cc(OC)c(OC)c(OC)c3)N=[N+]2C)cc1[N+](=O)[O-] (centres undefined) was tested, and the IC50 [1] was 213 µM.
COc1cc(C(=O)/C=C/c2ccccc2)cc(OC)c1OC was tested, and the inhibition [2] was “Dose-dependent effect” and the IC50 [1] was 338 µM.
COc1ccc(C2CC(c3cc(OC)c(OC)c(OC)c3)=NN2C)cc1O (centres undefined) was tested, and the IC50 [1] was 762 µM.
For COc1ccc(/C=C/C(=O)c2cc(OC)c(OC)c(OC)c2)cc1N, the inhibition [2] was “Dose-dependent effect” and the IC50 [1] was 219 µM.
COc1cc(C2CC(c3cc(OC)c(OC)c(OC)c3)=NN2C)ccc1O (centres undefined) showed an IC50 [1] of 674 µM.
For COc1ccc(/C=C/C(=O)c2cc(OC)c(OC)c(OC)c2)cc1F, the IC50 [1] was 570 µM.
Work on O=c1cc(-c2ccc(O)c(O)c2)oc2cc(O[C@@H]3O[C@H](CO)[C@@H](O)[C@H](O)[C@H]3O)cc(O)c12 [GALUTEOLIN] yielded an IC50 [1] of 280 µM.
